ChEMBL document CHEMBL4152327, “Homopiperazine-rhodamine B adducts of triterpenoic acids are strong mitocans” (Eur J Med Chem, 2018)
Values belong to the compound of their own block, whether it stands above or below them.

Columns and labels:
NIH3T3 = assay: Cytotoxicity against mouse NIH/3T3 cells after 96 hrs by SRB assay; format: cell-based; conditions: NIH3T3, 96 h
Outline: (§1)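 SRB assay; cells exposed to compound for 96 h. EC50 in µM averaged from three independent experiments, each in triplicate, with 95% confidence interval and mean ± standard mean error. Assay cut-off 30 µM.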

MCF7 = assay: Cytotoxicity against human MCF7 cells after 96 hrs by SRB assay; format: functional, cell-based; conditions: MCF7, 96 h; outline: as §1
HT-29 = assay: Cytotoxicity against human HT-29 cells after 96 hrs by SRB assay; format: functional, cell-based; conditions: HT-29, 96 h; outline: as §1
A-375 = assay: Cytotoxicity against human A375 cells after 96 hrs by SRB assay; format: functional, cell-based; conditions: A-375, 96 h; outline: as §1
A2780 = assay: Cytotoxicity against human A2780 cells after 96 hrs by SRB assay; format: functional, cell-based; conditions: A2780, 96 h; outline: as §1
SW-1736 = assay: Cytotoxicity against human SW1736 cells after 96 hrs by SRB assay; format: functional, cell-based; conditions: SW-1736, 96 h; outline: as §1
[1] = Selectivity index, ratio of EC50 for mouse NIH/3T3 cells to EC50 for human A2780 cells; format: toxicity; conditions: NIH/3T3 cells and A2780 cells, read-out: Ratio EC50
[2] = Drug uptake in mitochondria of human A2780 cells at 100 nM after 24 hrs by rhodamine 123 staining-based fluorescence microscopic method; format: ADME; conditions: a2780, 24 h, 0.1 µM
Outline: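 A2780 cells, about 1·10^6 per 25 cm² flask, grown 24 h, then given fresh medium containing compound for 24 h (blank medium as control). Cells collected, centrifuged at 1200 rpm and 4 °C, washed in PBS, then mixed with Hoechst 33342/Rhodamine 123 solution (10 µg/ml). Incubated 30 min at 37 °C in the dark, washed, and viewed by epifluorescence microscopy.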

Structure (SMILES): CC(=O)O[C@@H]1CC[C@@]2(C)[C@@H](CC[C@]3(C)[C@@H]2C(=O)C=C2[C@@H]4[C@@H](C)[C@H](C)CC[C@]4(C)CC[C@]23C)[C@@]1(C)C(=O)N1CCCNCC1
EC50 (NIH3T3): 0.9 µM
EC50 (MCF7): 2.41 µM
EC50 (HT-29): 1.99 µM
EC50 (A-375): 3.21 µM
EC50 (A2780): 2.85 µM

Structure (SMILES): C=C(C)[C@@H]1CC[C@]2(C(=O)N3CCCNCC3)CC[C@]3(C)[C@H](CC[C@@H]4[C@@]5(C)CC[C@H](OC(C)=O)C(C)(C)[C@@H]5CC[C@]43C)[C@@H]12
EC50 (SW-1736): 1.84 µM
EC50 (NIH3T3): 1.05 µM
EC50 (MCF7): 1.52 µM
EC50 (HT-29): 1.47 µM
EC50 (A2780): 1.61 µM

Structure (SMILES): CC(=O)O[C@@H]1CC[C@@]2(C)[C@@H](CC[C@]3(C)[C@@H]2C(=O)C=C2[C@@H]4[C@@H](C)[C@H](C)CC[C@]4(C)CC[C@]23C)[C@@]1(C)C(=O)NCc1ccccc1
EC50 (NIH3T3): 28.1 µM
EC50 (MCF7): 9.8 µM
EC50 (HT-29): 20.2 µM
EC50 (A-375): 13.7 µM
EC50 (A2780): 10.8 µM

Structure (SMILES): CCN(CC)c1ccc2c(-c3ccccc3C(=O)N3CCCN(C(=O)[C@]4(C)[C@@H]5CC[C@]6(C)[C@H](C(=O)C=C7[C@@H]8[C@@H](C)[C@H](C)CC[C@]8(C)CC[C@]76C)[C@@]5(C)CC[C@H]4OC(C)=O)CC3)c3ccc(=[N+](CC)CC)cc-3oc2c1
EC50 (NIH3T3): 0.4 µM
EC50 (MCF7): 0.39 µM
EC50 (HT-29): 0.5 µM
EC50 (A-375): 0.51 µM
EC50 (A2780): 0.45 µM

Structure (SMILES): CCN(CC)c1ccc2c(-c3ccccc3C(=O)N3CCCN(C(=O)[C@@]4(C)CC[C@]5(C)CC[C@]6(C)C(=CC(=O)[C@@H]7[C@@]8(C)CC[C@H](OC(C)=O)C(C)(C)[C@@H]8CC[C@]76C)[C@@H]5C4)CC3)c3ccc(=[N+](CC)CC)cc-3oc2c1
EC50 (SW-1736): 0.22 µM
EC50 (NIH3T3): 0.33 µM
EC50 (MCF7): 0.22 µM
EC50 (HT-29): 0.28 µM
EC50 (A-375): 0.76 µM
EC50 (A2780): 0.22 µM

Structure (SMILES): CC(=O)O[C@H]1CC[C@]2(C)[C@H]3CC=C4[C@@H]5CC(C)(C)CC[C@]5(C(=O)N5CCCNCC5)CC[C@@]4(C)[C@]3(C)CC[C@H]2C1(C)C
EC50 (SW-1736): 3.25 µM
EC50 (NIH3T3): 1.23 µM
EC50 (MCF7): 1.5 µM
EC50 (HT-29): 1.3 µM
EC50 (A-375): 2.3 µM
EC50 (A2780): 2.31 µM

Structure (SMILES): CCN(CC)c1ccc2c(-c3ccccc3C(=O)O[C@@H]3CC[C@@]4(C)[C@@H](CC[C@]5(C)[C@@H]4C(=O)C=C4[C@@H]6[C@@H](C)[C@H](C)CC[C@]6(C)CC[C@]45C)[C@@]3(C)C(=O)OC)c3ccc(=[N+](CC)CC)cc-3oc2c1
EC50 (NIH3T3): 0.19 µM
EC50 (MCF7): 0.23 µM
EC50 (HT-29): 0.29 µM
EC50 (A-375): 0.36 µM
EC50 (A2780): 0.3 µM

Structure (SMILES): C[C@H]1[C@H](C)CC[C@]2(C)CC[C@]3(C)C(=CC(=O)[C@@H]4[C@@]5(C)CC[C@@H](O)[C@](C)(C(=O)OCc6ccccc6)[C@@H]5CC[C@]43C)[C@H]12
EC50 (SW-1736): 24.8 µM
EC50 (NIH3T3): > 30 µM
EC50 (MCF7): 26.4 µM
EC50 (HT-29): 28.8 µM
EC50 (A-375): 24.8 µM
EC50 (A2780): 30.1 µM

Structure (SMILES): CCN(CC)c1ccc2c(-c3ccccc3C(=O)O[C@H]3CC[C@@]4(C)[C@@H](CC[C@]5(C)[C@@H]4C(=O)C=C4[C@@H]6[C@@H](C)[C@H](C)CC[C@]6(C)CC[C@]45C)[C@@]3(C)C(=O)NCc3ccccc3)c3ccc(=[N+](CC)CC)cc-3oc2c1
EC50 (NIH3T3): 0.4 µM
EC50 (MCF7): 0.49 µM
EC50 (HT-29): 0.55 µM
EC50 (A-375): 0.59 µM
EC50 (A2780): 0.53 µM

Structure (SMILES): CC(=O)O[C@H]1CC[C@]2(C)[C@H]3CC=C4[C@@H]5[C@@H](C)[C@H](C)CC[C@]5(C(=O)N5CCCNCC5)CC[C@@]4(C)[C@]3(C)CC[C@H]2C1(C)C
EC50 (NIH3T3): 1.81 µM
EC50 (MCF7): 1.61 µM
EC50 (HT-29): 1.88 µM
EC50 (A-375): 1.95 µM
EC50 (A2780): 2.21 µM

Structure (SMILES): C[C@H]1[C@H](C)CC[C@]2(C)CC[C@]3(C)C(=CC(=O)[C@@H]4[C@@]5(C)CC[C@@H](O)[C@](C)(C(=O)NCc6ccccc6)[C@@H]5CC[C@]43C)[C@H]12
EC50 (NIH3T3): 4.9 µM
EC50 (MCF7): 7.3 µM
EC50 (HT-29): 10.7 µM
EC50 (A-375): 12.8 µM
EC50 (A2780): 10 µM

Structure (SMILES): CC(=O)O[C@H]1CC[C@]2(C)[C@H]3C(=O)C=C4[C@@H]5C[C@@](C)(C(=O)N6CCCNCC6)CC[C@]5(C)CC[C@@]4(C)[C@]3(C)CC[C@H]2C1(C)C
EC50 (SW-1736): 18.7 µM
EC50 (NIH3T3): 12.3 µM
EC50 (MCF7): 10.7 µM
EC50 (HT-29): 5.11 µM
EC50 (A-375): 18.7 µM
EC50 (A2780): 12 µM

Structure (SMILES): CCN(CC)c1ccc2c(-c3ccccc3C(=O)N3CCCN(C(=O)[C@]45CC[C@@H](C)[C@H](C)[C@H]4C4=CC[C@@H]6[C@@]7(C)CC[C@H](OC(C)=O)C(C)(C)[C@@H]7CC[C@@]6(C)[C@]4(C)CC5)CC3)c3ccc(=[N+](CC)CC)cc-3oc2c1
EC50 (SW-1736): 0.04 µM
EC50 (NIH3T3): 0.14 µM
EC50 (MCF7): 0.03 µM
EC50 (HT-29): 0.04 µM
EC50 (A-375): 0.04 µM
EC50 (A2780): 0.02 µM

Structure (SMILES): CCN(CC)c1ccc2c(-c3ccccc3C(=O)O[C@H]3CC[C@@]4(C)[C@@H](CC[C@]5(C)[C@@H]4C(=O)C=C4[C@@H]6[C@@H](C)[C@H](C)CC[C@]6(C)CC[C@]45C)[C@@]3(C)C(=O)OCc3ccccc3)c3ccc(=[N+](CC)CC)cc-3oc2c1
EC50 (NIH3T3): 1.01 µM
EC50 (MCF7): 1.38 µM
EC50 (HT-29): 1.71 µM
EC50 (A-375): 1.52 µM
EC50 (A2780): 1.32 µM

Drug uptake [2]: Active
Structure (SMILES): CCN(CC)c1ccc2c(-c3ccccc3C(=O)N3CCCN(C(=O)[C@]45CCC(C)(C)C[C@H]4C4=CC[C@@H]6[C@@]7(C)CC[C@H](OC(C)=O)C(C)(C)[C@@H]7CC[C@@]6(C)[C@]4(C)CC5)CC3)c3ccc(=[N+](CC)CC)cc-3oc2c1.[Cl-]
EC50 (SW-1736): 0.03 µM
selectivity ratio [1]: 17
EC50 (NIH3T3): 0.17 µM
EC50 (MCF7): 0.03 µM
EC50 (HT-29): 0.04 µM
EC50 (A-375): 0.03 µM
EC50 (A2780): 0.01 µM

Structure (SMILES): C=C(C)[C@@H]1CC[C@]2(C(=O)O)CC[C@]3(C)[C@H](CC[C@@H]4[C@@]5(C)CC[C@H](O)C(C)(C)[C@@H]5CC[C@]43C)[C@@H]12 [BETULINIC ACID]
EC50 (SW-1736): 18.3 µM
EC50 (A-375): 17.1 µM
